Source: ChEMBL document CHEMBL1139169, “Design, synthesis, and antiviral properties of 4'-substituted ribonucleosides as inhibitors of hepatitis C virus replication: the discovery of R1479” (Bioorg Med Chem Lett, 2007)

How the values were obtained:
Hepatitis C virus [1] = experiment: Inhibition of HCV 1b BK NS5B570 RNA polymerase; set-up: species or system Hepatitis C virus subtype 1b
Outline: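 NS5B570-BK polymerase activity was read as incorporation of radiolabeled nucleoside monophosphate into acid-insoluble RNA products, with HCV cIRES RNA as template.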

Hepatitis C virus [2] = experiment: Antiviral activity against HCV 1b replicon in human 2209-23 cells assessed as inhibition of viral replication at 20 uM; type: functional, Hepacivirus hominis; conditions: genotype 1b
Outline: (§1)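 Huh-7 replicon cell line 2209-23. Compounds were tested at a single fixed concentration and scored as percent inhibition of replicon replication, or titrated to give the IC50, the concentration producing a 50% reduction in replicon replication.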

[3] = Cytotoxicity against human 2209-23 cells at 20 uM; type: cell-based; conditions: 2209-23, 20 µM
[4] = Cytotoxicity against human 2209-23 cells at 100 uM; type: cell-based; conditions: 2209-23, 100 µM
Hepatitis C virus [5] = experiment: Antiviral activity against HCV 1b replicon in human 2209-23 cells assessed as inhibition of viral replication at 100 uM; type: functional, Hepacivirus hominis; conditions: genotype 1b
[6] = Cytotoxicity against human 2209-23 cells; type: cell-based
Hepatitis C virus [7] = experiment: Antiviral activity against HCV 1b replicon in human 2209-23 cells; type: functional, organism-based, Hepacivirus hominis; conditions: genotype 1b; outline: as §1
[8] = Cytostatic activity against human 2209-23 cells; type: ADME, cell-based; conditions: read-out: CT50 (the source's name)
Outline: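 Replicon cells were tested for proliferation by measuring incorporation of tritiated thymidine into cellular DNA with a scintillation proximity assay (SPA). CT50 was taken as the cytostatic concentration.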

SMILES | inhibition at 20 µM (Hepatitis C virus [2]) | Activity [3] | further results
[N-]=[N+]=N[C@]1(CO)O[C@@H](n2ccc(=O)[nH]c2=O)[C@H](O)[C@@H]1O | 13% | 17% | IC50 (Hepatitis C virus [1]): 0.3 µM
CC[C@]1(CO)O[C@@H](n2ccc(N)nc2=O)[C@H](O)[C@@H]1O | – | – | Activity [4]: 20%; inhibition at 100 µM (Hepatitis C virus [5]): 20%
O=c1ccn([C@@H]2OC(CO)(CO)[C@@H](O)[C@H]2O)c(=O)[nH]1 | 1% | 0% | –
CC#C[C@]1(CO)O[C@@H](n2ccc(=O)[nH]c2=O)[C@H](O)[C@@H]1O | – | – | Activity [4]: 19%; inhibition at 100 µM (Hepatitis C virus [5]): 76%
CC#C[C@]1(CO)O[C@@H](n2ccc(N)nc2=O)[C@H](O)[C@@H]1O | 11% | 0% | –
C=C[C@]1(CO)O[C@@H](n2ccc(=O)[nH]c2=O)[C@H](O)[C@@H]1O | – | 0% | inhibition at 100 µM (Hepatitis C virus [5]): 50%
C=C[C@]1(CO)O[C@@H](n2ccc(N)nc2=O)[C@H](O)[C@@H]1O | – | 0% | inhibition at 100 µM (Hepatitis C virus [5]): 53%
N#C[C@]1(CO)O[C@@H](n2ccc(=O)[nH]c2=O)[C@H](O)[C@@H]1O | 0% | 0% | –
N#C[C@]1(CO)O[C@@H](n2ccc(N)nc2=O)[C@H](O)[C@@H]1O | 99% | 100% | –
C#C[C@]1(CO)O[C@@H](n2ccc(=O)[nH]c2=O)[C@H](O)[C@@H]1O | 0% | 0% | –
Nc1ccn([C@@H]2O[C@H](CO)[C@@H](O)[C@H]2F)c(=O)n1 | – | – | CC50 [6]: > 100 µM; IC50 (Hepatitis C virus [7]): 0.58 µM; GI50 [8]: 0.8 µM
CCO[C@]1(CO)O[C@@H](n2ccc(N)nc2=O)[C@H](O)[C@@H]1O | 11% | 0% | –
Nc1ccn([C@@H]2OC(CO)(CO)[C@@H](O)[C@H]2O)c(=O)n1 | 13% | 2% | –
C=CC[C@]1(CO)O[C@@H](n2ccc(=O)[nH]c2=O)[C@H](O)[C@@H]1O | – | – | CC50 [6]: 39 µM; IC50 (Hepatitis C virus [7]): 22 µM
C=CC[C@]1(CO)O[C@@H](n2ccc(N)nc2=O)[C@H](O)[C@@H]1O | 0% | 0% | –
C[C@@]1(O)[C@H](O)[C@@H](CO)O[C@H]1n1ccc(N)nc1=O | – | – | CC50 [6]: > 33 µM; IC50 (Hepatitis C virus [7]): 1.23 µM; GI50 [8]: > 100 µM
C#C[C@]1(CO)O[C@@H](n2ccc(N)nc2=O)[C@H](O)[C@@H]1O | 3% | 0% | IC50 (Hepatitis C virus [1]): 2.7 µM
[N-]=[N+]=N[C@]1(CO)O[C@@H](n2ccc(N)nc2=O)[C@H](O)[C@@H]1O [4'-AZIDOCYTIDINE] | 97% | 13% | CC50 [6]: > 2000 µM; IC50 (Hepatitis C virus [1]): 0.29 µM; IC50 (Hepatitis C virus [7]): 1.28 µM; GI50 [8]: > 100 µM
